# According to ChEMBL document CHEMBL1821722, “Design, synthesis and biological evaluation of novel desmuramyldipeptide analogs” (Eur J Med Chem, 2011):
# The source made the active and inactive calls. The calls are words filed in the database; no cut-off is given here.
# Legend:
# THP-1 [1] = experiment: Cytotoxicity against human THP1 cells assessed as LDH release at 20.2 uM; assay type: cell-based; conditions: thp-1, 20.2 µM
# In short: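 LDH leakage into the medium used as the cytotoxicity read-out, taken at the highest concentration tested.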
# PBMC [2] = experiment: Immunostimulatory effect in human PBMC cells assessed as increase in […]/ionomycin-induce IL-6 release at 20.2 uM after 18 hrs by flow cytometry analysis relative to PMA and ionomycin; assay type: functional
# In short: (§1)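 PBMC prepared from donor buffy coat on Ficoll-Paque and kept in supplemented RPMI 1640. Cells (0.5 × 10⁶) given 20.2 µM compound with PMA 3.33 ng/ml and ionomycin 500 nM (final) for 18 h at 37 °C, 5% CO₂. Supernatant IL-1β, IL-6, IL-8, IL-10 and TNF-α read by flow cytometry. Expressed relative to PMA/ionomycin alone, mean ± SD of 4 samples, two donors.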
# PBMC [3] = experiment: Immunomodulatory effect in human PBMC cells assessed as decrease in LPS-induced IL-10 release at 20.2 uM after 18 hrs by flow cytometry analysis relative to LPS; assay type: functional; design: scale not given: the % may be the effect or the level left
# In short: (§2)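 Human PBMC isolated from healthy-donor buffy coats on a Ficoll-Paque gradient. Cultured in RPMI 1640 with 10% heat-inactivated FCS, 2 mM L-glutamine and 50 µM 2-mercaptoethanol. 0.5 × 10⁶ cells exposed to 20.2 µM compound plus 10 ng/ml LPS, DMSO ≤0.1%, for 18 h at 37 °C in 5% CO₂. Supernatant cytokines measured by flow cytometric bead assay. Values are % of LPS alone, mean ± SD of 4 samples, two donors.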
# PBMC [4] = experiment: Immunomodulatory effect in human PBMC cells assessed as LPS-induced IL1-beta release at 20.2 uM after 18 hrs by flow cytometry analysis relative to LPS; assay type: functional; in short: as §2
# PBMC [5] = experiment: Immunostimulatory effect in human PBMC cells assessed as increase in […]/ionomycin-induce IL-8a release at 20.2 uM after 18 hrs by flow cytometry analysis relative to PMA and ionomycin; assay type: functional; in short: as §1
# THP-1 [6] = experiment: Toxicity in human THP1 cells assessed TNF-alpha release at 20.2 uM after 24 hrs by sandwich ELISA; assay type: cell-based; conditions: thp-1, 24 h
# In short: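 THP-1 in supplemented RPMI 1640 co-incubated 24 h with 20.2 µM compound and 1 ng/ml LPS, DMSO ≤0.2%. TNF-α release expressed as % of the LPS-only response, mean ± SD of 6 samples, Mann-Whitney U test.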
# PBMC [7] = experiment: Immunomodulatory effect in human PBMC cells assessed as decrease in LPS-induced IL-8a release at 20.2 uM after 18 hrs by flow cytometry analysis relative to LPS; assay type: functional; design: scale not given: the % may be the effect or the level left; in short: as §2
# PBMC [8] = experiment: Immunomodulatory effect in human PBMC cells assessed as decrease in LPS-induced IL-6 release at 20.2 uM after 18 hrs by flow cytometry analysis relative to LPS; assay type: functional; design: scale not given: the % may be the effect or the level left; in short: as §2
# PBMC [9] = experiment: Cytotoxicity against human PBMC assessed as LDH release at 20.2 uM; assay type: cell-based
# PBMC [10] = experiment: Immunostimulatory effect in human PBMC cells assessed as increase in […]/ionomycin-induce IL-10 release at 20.2 uM after 18 hrs by flow cytometry analysis relative to PMA and ionomycin; assay type: functional; in short: as §1
# THP-1 [11] = experiment: Immunomodulatory effect in human THP1 cells assessed as increase in LPS-induced TNF-alpha release at 20.2 uM after 24 hrs by sandwich ELISA relative to LPS; assay type: functional
# In short: (§3)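 THP-1 cells at 10⁶ cells/ml in RPMI 1640 with 10% heat-inactivated FCS. Co-incubated 24 h with compound (0.2–200 µM) plus E. coli 0127:B8 LPS 1 ng/ml, DMSO vehicle ≤0.2% final. TNF-α in supernatant expressed as % of LPS-induced release, mean ± SD of 6 samples.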
# PBMC [12] = experiment: Immunostimulatory effect in human PBMC cells assessed as increase in […]/ionomycin-induce IL1-beta release at 20.2 uM after 18 hrs by flow cytometry analysis relative to PMA and ionomycin; assay type: functional; in short: as §1
# PBMC [13] = experiment: Immunostimulatory effect in human PBMC cells assessed as increase in […]/ionomycin-induce TNFalpha release at 20.2 uM after 18 hrs by flow cytometry analysis relative to PMA and ionomycin; assay type: functional; in short: as §1
# PBMC [14] = experiment: Immunomodulatory effect in human PBMC cells assessed as increase in LPS-induced TNFalpha release at 20.2 uM after 18 hrs by flow cytometry analysis relative to LPS; assay type: functional; in short: as §2
# THP-1 [15] = experiment: Immunomodulatory effect in human THP1 cells assessed as increase in LPS-induced TNF-alpha release at 200 uM after 24 hrs by sandwich ELISA relative to LPS; assay type: functional; in short: as §3
# PBMC [16] = experiment: Immunomodulatory effect in human PBMC cells assessed as increase in LPS-induced IL-8a release at 20.2 uM after 18 hrs by flow cytometry analysis relative to LPS; assay type: functional; in short: as §2
# THP-1 [17] = experiment: Immunomodulatory effect in human THP1 cells assessed as increase in LPS-induced TNF-alpha release after 24 hrs by sandwich ELISA relative to LPS; assay type: functional, cell-based; in short: as §3
# PBMC [18] = experiment: Immunomodulatory effect in human PBMC cells assessed as increase in LPS-induced IL-6 release at 20.2 uM after 18 hrs by flow cytometry analysis relative to LPS; assay type: functional; in short: as §2
# THP-1 [19] = experiment: Immunomodulatory effect in human THP1 cells assessed as increase in LPS-induced TNF-alpha release at 2 uM after 24 hrs by sandwich ELISA relative to LPS; assay type: functional; in short: as §3
# THP-1 [20] = experiment: Immunomodulatory effect in human THP1 cells assessed as increase in LPS-induced TNF-alpha release at 0.2 uM after 24 hrs by sandwich ELISA relative to LPS; assay type: functional; in short: as §3
# PBMC [21] = experiment: Immunomodulatory effect in human PBMC cells assessed as increase in LPS-induced IL-10 release at 20.2 uM after 18 hrs by flow cytometry analysis relative to LPS; assay type: functional; in short: as §2
# PBMC [22] = experiment: Immunosuppressive effect in human PBMC cells assessed as […] in […]/ionomycin-induce IL1-beta release at 20.2 uM after 18 hrs by flow cytometry analysis relative to PMA and ionomycin; assay type: functional; in short: as §1
# PBMC [23] = experiment: Immunosuppressive effect in human PBMC cells assessed as […] in […]/ionomycin-induce IL-6 release at 20.2 uM after 18 hrs by flow cytometry analysis relative to PMA and ionomycin; assay type: functional; in short: as §1
# PBMC [24] = experiment: Immunosuppressive effect in human PBMC cells assessed as […] in […]/ionomycin-induce IL-8a release at 20.2 uM after 18 hrs by flow cytometry analysis relative to PMA and ionomycin; assay type: functional; in short: as §1
# PBMC [25] = experiment: Immunosuppressive effect in human PBMC cells assessed as […] in […]/ionomycin-induce IL-10 release at 20.2 uM after 18 hrs by flow cytometry analysis relative to PMA and ionomycin; assay type: functional; in short: as §1
# PBMC [26] = experiment: Immunosuppressive effect in human PBMC cells assessed as […] in […]/ionomycin-induce TNFalpha release at 20.2 uM after 18 hrs by flow cytometry analysis relative to PMA and ionomycin; assay type: functional; in short: as §1
# PBMC [27] = experiment: Immunomodulatory effect in human PBMC cells assessed as increase in LPS-induced TNF-alpha release at 20.2 uM after 24 hrs by sandwich ELISA; assay type: functional, cell-based
Compound,Activity (THP-1 [1]),Activity (PBMC [2]),Activity (PBMC [4]),Activity (PBMC [5]),Activity (THP-1 [6]),Activity (PBMC [9]),Activity (PBMC [10]),Activity (THP-1 [11]),Activity (PBMC [12]),Activity (PBMC [13]),Activity (PBMC [14]),Activity (PBMC [18]),Activity (PBMC [21]),further results
C[C@H](NC(=O)COCCN1C(=O)c2ccccc2S1(=O)=O)C(=O)N[C@H](CCC(=O)O)C(=O)O,Non-toxic,91%,85%,104%,Non-toxic,Non-toxic,116%,117%,112%,124%,104%,,,Activity (PBMC [3]): 65.5%; Activity (PBMC [7]): 89.5%; Activity (PBMC [8]): 86%
C[C@H](NC(=O)CCCCN1C(=O)c2ccccc2S1(=O)=O)C(=O)N[C@@H](CCC(=O)O)C(N)=O,Non-toxic,,,,Non-toxic,Non-toxic,,119.3%,,,,,,
C[C@H](NC(=O)C1=C2c3ccccc3S(=O)(=O)N2CCC1)C(=O)N[C@H](CCC(=O)O)C(N)=O,Non-toxic,74%,94%,103%,Non-toxic,Non-toxic,88.5%,120.2%,88%,105.5%,115%,103.5%,94%,Activity (THP-1 [15]): 204.3%; Activity (PBMC [16]): 98.5%; Activity (THP-1 [17]): Dose-dependent effect; Activity (THP-1 [19]): 92.5%; Activity (THP-1 [20]): 90.3%
C[C@@H](NC(=O)CCCCN1C(=O)c2ccccc2S1(=O)=O)C(=O)N[C@@H](CCC(=O)O)C(N)=O,Non-toxic,,,,Non-toxic,Non-toxic,,91%,,,,,,
CCOC(=O)CC[C@@H](NC(=O)[C@H](C)NC(=O)C1=C2c3ccccc3S(=O)(=O)N2CCC1)C(N)=O,Non-toxic,139.5%,95%,134%,Non-toxic,Non-toxic,82.5%,122%,406%,142%,122.5%,120%,105.5%,Activity (PBMC [16]): 94.5%
C[C@H](NC(=O)CNC(=O)c1cc2ccccc2[nH]1)C(=O)N[C@H](CCC(=O)O)C(=O)O,Non-toxic,,78%,,Non-toxic,Non-toxic,,118.5%,,,103.5%,,,Activity (PBMC [22]): 96.5%; Activity (PBMC [3]): 68.5%; Activity (PBMC [23]): 42.5%; Activity (PBMC [24]): 90%; Activity (PBMC [7]): 95.5%; Activity (PBMC [8]): 76.8%; Activity (PBMC [25]): 75.8%; Activity (PBMC [26]): 63.5%
C[C@H](NC(=O)C1=C2c3ccccc3S(=O)(=O)N2CCC1)C(=O)N[C@H](CCC(=O)O)C(=O)O,Non-toxic,,,,Non-toxic,Non-toxic,,113.3%,,,,,,
CCCCOC(=O)[C@@H](CCC(N)=O)NC(=O)[C@H](C)NC(=O)[C@@H](C)O[C@H]1[C@H](O)[C@@H](CO)OC(O)[C@@H]1NC(C)=O (stereo partly specified) [MURABUTIDE],Non-toxic,439.5%,416.5%,152%,Non-toxic,Non-toxic,158.5%,182.6%,2964.5%,332.5%,696.5%,594.5%,559%,Activity (PBMC [16]): 107%
C[C@H](NC(=O)CCCCN1C(=O)c2ccccc2S1(=O)=O)C(=O)N[C@H](CCC(=O)O)C(N)=O,Non-toxic,81%,106%,103%,Non-toxic,Non-toxic,84.5%,114%,91.5%,96%,108.5%,109%,98%,Activity (PBMC [16]): 97.5%
C[C@H](NC(=O)CNC(=O)c1cc2ccccc2[nH]1)C(=O)N[C@H](CCC(=O)O)C(N)=O,Non-toxic,,90.5%,,Non-toxic,Non-toxic,,126.2%,,,101%,,,Activity (PBMC [22]): 91.5%; Activity (PBMC [3]): 71.5%; Activity (PBMC [23]): 76%; Activity (PBMC [24]): 98.5%; Activity (PBMC [7]): 98.5%; Activity (PBMC [8]): 74%; Activity (PBMC [25]): 102%; Activity (PBMC [26]): 93.5%
C[C@H](NC(=O)C1CCCN2C1c1ccccc1S2(=O)=O)C(=O)N[C@H](CCC(=O)O)C(=O)O (stereo partly specified),Non-toxic,,,,Non-toxic,Non-toxic,,110.5%,,,,,,
C[C@@H](NC(=O)CCCCN1C(=O)c2ccccc2S1(=O)=O)C(=O)N[C@H](CCC(=O)O)C(N)=O,Non-toxic,,,,Non-toxic,Non-toxic,,115.3%,,,,,,
C[C@H](NC(=O)CCNC(=O)c1cc2ccccc2[nH]1)c1noc(CCC(=O)O)n1,Non-toxic,,,,Non-toxic,Non-toxic,,113.4%,,,,,,
CC(=O)N[C@@H]1[C@@H](O[C@H](C)C(=O)N[C@@H](C)C(=O)N[C@@H](CCC(=O)O)C(N)=O)[C@H](O)[C@@H](CO)O[C@H]1O,,,,,,,,,,,,,,Activity (PBMC [27]): Active
C[C@H](NC(=O)COCCN1C(=O)c2ccccc2S1(=O)=O)C(=O)N[C@H](CCC(=O)O)C(N)=O,Non-toxic,63.5%,95.5%,110.5%,Non-toxic,Non-toxic,89.5%,114.3%,122%,83.5%,104.5%,95.5%,84.5%,Activity (PBMC [7]): 96.5%
